Series [1] in a line: Antiproliferative activity against human MIAPaCa2 cells incubated for 72 hrs by MTT assay. To be noted: Homo sapiens, MIA PaCa-2, 72 h. Type of series: functional, cell-based, MIA PaCa-2. An outline of the steps:
(§1)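 Cells seeded at 5000 per well on day 0. Test agents added in five 10-fold dilutions (0.01–100 μM) for a further 72 h, with DMSO ≤0.1% as solvent control. Growth was read by MTT and absorbance converted to percentage growth against untreated cells on the same plate. IC50 came from linear regression on dose–response curves. Quadruplicate points, three independent experiments.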

The next series relates to SW-620. Description: Antiproliferative activity against human SW620 cells incubated for 72 hrs by MTT assay. Type of series: functional, cell-based. To be noted: Homo sapiens, SW-620, 72 h. An outline of the steps:
as §1
Background: Tetrazolium assays rely on reduction of a dye to a coloured formazan, in cell work by metabolically active cells.

The nature of series [2]: Antiproliferative activity against mouse L1210/0 cells incubated for 72 hrs by MTT assay. To be noted: Mus musculus, L1210/0, 72 h. Type of series: functional, cell-based. An outline of the steps:
as §1

The subject of another series is HepG2. Kind of series: Antiproliferative activity against human HepG2 cells incubated for 72 hrs by MTT assay. It is filed as functional, cell-based. To be noted: Homo sapiens, HepG2, 72 h. An outline of the steps:
as §1

The subject of another series is CFPAC-1. Description: Antiproliferative activity against human CFPAC-1 cells incubated for 72 hrs by MTT assay. It is filed as functional, cell-based. To be noted: CFPAC-1, 72 h. An outline of the steps: as §1
Series [3] can be described thus: Antiproliferative activity against human CEM/0 cells incubated for 72 hrs by MTT assay. To be noted: Homo sapiens, CCRF-CEM, 72 h. Type of series: functional, cell-based, CCRF-CEM. An outline of the steps: as §1
Series [4] deals with HeLa. Description: Antiproliferative activity against human HeLa cells incubated for 72 hrs by MTT assay. Type of series: functional, cell-based. To be noted: Homo sapiens, HeLa, 72 h. In a few lines:
as §1

Series [5] has as its system HeLa. Kind of series: Cytotoxicity against human HeLa cells assessed as cell growth reduction incubated for 3 days. Type of series: cell-based. To be noted: 72 h.
The next series deals with Coxsackievirus B4. Description: Antiviral activity against Coxsackievirus B4 expressed in African green monkey Vero cells assessed as reduction in cytopathogenicity. It is filed as functional, organism-based. To be noted: Enterovirus B. An outline of the steps: (§2)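 Confluent Vero monolayers were inoculated with 100 CCID50 of virus in the presence of 5-fold serial compound dilutions. Cytopathicity was scored once it was complete in untreated infected controls. EC50 is the concentration giving 50% reduction of virus-induced cytopathogenicity.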
For orientation: Protection from cytopathic effect is a common read-out in antiviral testing.

Series [6] deals with Human betaherpesvirus 5. Kind of series: Antiviral activity against Human cytomegalovirus AD169 expressed in HEL cells assessed as reduction in plaque formation incubated for 7 days by Giemsa stain based microscopy. To be noted: Human betaherpesvirus 5, AD169, HEL, 168 h. Type of series: functional, organism-based. An outline of the steps: (§3)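 Confluent HEL fibroblasts were infected at 100 PFU per well. After 2 h, residual virus was removed and compound-containing medium added, in duplicate. After 7 days at 37 °C, cells were ethanol-fixed, Giemsa-stained and examined microscopically. EC50 was read from graphic plots of % cytopathogenicity versus concentration.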

Another series concerns Punta Toro virus. Description: Antiviral activity against Punta Toro virus expressed in African green monkey Vero cells assessed as reduction in cytopathogenicity. Type of series: functional, organism-based. An outline of the steps: as §2
A short description of series [7]: Cytotoxicity against African green monkey Vero cells assessed as alteration in cell morphology by microscopy. Type of series: cell-based. To be noted: chlorocebus sabaeus. In a few lines: (§4)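 MCC is the compound concentration causing a microscopically visible alteration of cell morphology in the cultures used for the antiviral assays.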
The nature of series [8]: Cytotoxicity against human HEL cells assessed as alteration in cell morphology incubated for 3 days by microscopy. It is filed as cell-based. An outline of the steps:
as §4

In series [9] the test system is Human betaherpesvirus 5. Kind of series: Antiviral activity against Human cytomegalovirus Davis expressed in HEL cells assessed as reduction in plaque formation incubated for 7 days by Giemsa stain based microscopy. It is filed as functional, organism-based. To be noted: Human betaherpesvirus 5, Davis, 168 h. In a few lines:
as §3

Series [10] in a line: Cytotoxicity against CRFK cells assessed as cell growth reduction incubated for 3 days. Type of series: cell-based, Felis catus. To be noted: cat, 72 h.
The test system of the next series is Sindbis virus. Description: Antiviral activity against Sindbis virus expressed in African green monkey Vero cells assessed as reduction in cytopathogenicity. It is filed as functional, organism-based. In a few lines:
as §2

A further series deals with Human respirovirus 3. Kind of series: Antiviral activity against Parainfluenza virus 3 expressed in African green monkey Vero cells assessed as reduction in cytopathogenicity. It is filed as functional, organism-based. To be noted: Human respirovirus 3, Vero. In a few lines:
as §2

Series [11] concerns Mammalian orthoreovirus 1. Kind of series: Antiviral activity against Reovirus 1 expressed in African green monkey Vero cells assessed as reduction in cytopathogenicity. Type of series: functional, cell-based. To be noted: Mammalian orthoreovirus 1, Vero. In a few lines: as §2
A further series relates to HEL. Description: Cytotoxicity against human HEL cells assessed as cell growth reduction incubated for 3 days. Type of series: cell-based. To be noted: 72 h. An outline of the steps:
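HEL cells were seeded at 5 × 10^3 per well and allowed to proliferate for 24 h before compound-containing medium was added. After 3 days at 37 °C, cells were counted with a Coulter counter. CC50 (50% reduction of proliferation versus untreated controls) was estimated from graphic plots.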

Molecules are shown by their SMILES. Bounds are passed on as bounds.

Results on two molecules are retold here after ChEMBL document CHEMBL3627667, “Novel halogenated 3-deazapurine, 7-deazapurine and alkylated 9-deazapurine derivatives of L-ascorbic or imino-L-ascorbic acid: Synthesis, antitumour and antiviral activity evaluations” (Eur J Med Chem, 2015).

One may read the IC50 as the midpoint of a concentration-inhibition curve. As for `O=C1O/C(=C\Cn2cnc3ncc(Br)c-3c2)C(OCc2ccccc2)=C1OCc1ccccc1` (mixture of isomers), the IC50 in series [1] was more than 100 µM; with SW-620, more than 100 µM; in [2], 15 µM; in the series with HepG2 it was more than 100 µM; in the series with CFPAC-1, more than 100 µM; in series [3], 12 µM. In the series with HeLa [4], this molecule returned an IC50 of 17 µM.

As a reminder, the EC50 is the concentration at which the effect is half-maximal. The term CC50 denotes the concentration at which the toxic effect on the cells reaches its halfway point. For the molecule `O=C1O/C(=C\Cn2cnc3c(Cl)c(F)nc(F)c32)C(OCc2ccccc2)=C1OCc1ccccc1` (mixture of isomers), the IC50 in series [1] is more than 100 µM; with SW-620, 50 µM; with HepG2, more than 100 µM; with HeLa [4] it was more than 100 µM. For the same molecule, the Activity entry (in the series on HeLa [5]; in series [10]) was “Non-toxic” each time. Besides, the EC50 in the series with Coxsackievirus B4 was more than 20 µM; in the series with Human betaherpesvirus 5 [6], 8.94 µM; with Punta Toro virus, 12 µM; in the series on Human betaherpesvirus 5 [9] it was 8.94 µM; in the series on Sindbis virus, more than 20 µM; with Human respirovirus 3, more than 20 µM. The EC50 in [11] is more than 20 µM. Moreover, the MCC in series [7] was 20 µM. The MCC at 72 h in [8] is not below 100 µM. In addition, the CC50 in the series on HEL is more than 100 µM.
